DYRK1A inh: Dyrk1A (rat) kinase inhibition; Q63470; ADP-Glo luminescence, NFATc1 peptide; actives 0.43% (n = 310,000); inhibition, % at 12.5 µM; in the data active = inhibition above about 50%
Rtt109 HAT inh: blocks Candida albicans Rtt109/Vps75 acetyltransferase activity. Q5AAJ8. purified Rtt109/Vps75, ThioGlo CoA-SH fluorescence, 4 h. inhibition, % at 34.9 µM. actives 0.16% (n = 330,000);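 active = inhibition of at least 50% in every replicate; inconclusive = best replicate reaches 50% inhibition but some replicates fall short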
ALR inh: inhibitors of human sulfhydryl oxidase ALR; actives 3.8% (n = 290,000); inhibition, % (no concentration beside the values); purified ALR, DTT oxidation, H2O2 HRP-luminol luminescence; AID 485317;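 active = mean replicate inhibition above about 79%, with every replicate also reaching it, limit read from the data; inconclusive = only one of the two criteria met; inactive = mean below limit and not every replicate reaching it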
Target sequence (P55789 whole entry, looked up): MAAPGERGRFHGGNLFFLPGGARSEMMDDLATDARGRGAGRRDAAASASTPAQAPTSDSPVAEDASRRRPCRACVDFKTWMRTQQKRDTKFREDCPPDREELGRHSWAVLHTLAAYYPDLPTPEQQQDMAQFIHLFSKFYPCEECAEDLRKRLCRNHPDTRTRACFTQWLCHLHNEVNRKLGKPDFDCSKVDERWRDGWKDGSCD
CAL PDZ FP-1: human CAL PDZ-peptide interaction inhibition. Q9HD26. purified CAL PDZ, TMR-peptide fluorescence polarization, 1 h. inhibition, % at 20 µM. actives 0.02% (n = 330,000). AID 504414;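 active = highest replicate inhibition of at least 40%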
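Material: tagged CAL PDZ protein CerCALP, purified; buffer or medium: sodium phosphate/NaCl buffer pH 7.4 with TCEP, IgG, Thesit; also added: fluorescent TMR peptide probe; schedule: 1 h incubation at room temperature before polarization reading; technique: fluorescence polarization from S- and P-plane intensities, G-factor corrected; control set: unlabelled peptide and DMSO controls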
CAL PDZ FP-2: inhibitors of human CAL PDZ peptide binding | purified CAL PDZ, TMR-peptide fluorescence polarization, 1 h | inhibition, % at 24.9 µM | actives 0.92% (n = 300,000);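 active = mean inhibition of at least 30% with at least half of replicates also reaching 30%; inconclusive = no clear call, values can overlap the other calls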
Large screens that a line does not name were inactive. Rows were chosen to be rich in hits. Some 4.3% of all compounds tested hit in one or more screens of this group.

C=C(C)C(=O)Nc1ccc(NC(C)C)cc1	ALR inh 99.0
Cc1ccc(NC(=O)CN2C(=O)CSc3ccc(S(=O)(=O)N4CCCCC4)cc32)cc1	none
CC(=O)Nc1ccc(Nc2nc(-c3ccccc3)nc3ccccc23)cc1	ALR inh 99
Cc1ncsc1CCC(=O)N1CCCC(Nc2ccc(F)c(F)c2)C1 (stereo not drawn)	none
CCCc1cc(=O)[nH]c(SCc2csc(-c3ccccc3)n2)n1	ALR inh 98.8
OCCCNc1nc(-c2ccc(Cl)cc2)nc2ccccc12	ALR inh 98
CCC(Sc1nc2ccccc2s1)C(=O)Nc1nnc(C)s1 (stereo not drawn)	ALR inh 98 (no result: CAL PDZ FP-2)
COc1ccccc1/C=C/CN1CCNC(=O)C1CC(=O)NCCc1cnccn1 (stereo not drawn)	none
COc1ccc(-c2csc(=Nc3ccccc3)n2CCO)cc1	ALR inh 97.4 (no result: CAL PDZ FP-2)
O=[N+]([O-])c1ccc2[nH]c3c(c2c1)CCCC3	ALR inh 98 (no result: Rtt109 HAT inh)
O=C(Nc1ccc(O)cc1)/C(=C/c1ccco1)NC(=O)c1ccccc1	ALR inh 99.4
C/C(=N\NC(=O)c1ccncc1)C12CC3CC(CC(C3)C1)C2	none
CC(C)CC(=O)c1c[nH]c(C(=O)N2CCN(Cc3ccccc3)CC2)c1	CAL PDZ FP-2 80.1 (no result: DYRK1A inh)
Cc1ccc(/C=C2/C(=N)N3N=C(CC(=O)N4CCCC4)SC3=NC2=O)o1	none
O=C(O)CCC(=O)Nc1ccc(N2CCCCC2)c(C(=O)O)c1	none
O=C(NNc1ccc([N+](=O)[O-])cn1)Nc1ccc(N=Nc2ccccc2)cc1	none (no result: ALR inh)
C/C(=N\Nc1nccnc1Cl)c1ccc(O)cc1	ALR inh 93.1
COc1ccc2cc(N=Cc3nc(-c4ccc(C)cc4)oc3O)cnc2c1	none
Cc1cc(C)c(C#N)c(SCC(=O)Nc2ccc(S(=O)(=O)Nc3onc(C)c3C)cc2)n1	ALR inh 96
O=C(Nc1ccccc1OC(F)F)c1ccccc1	none (no result: CAL PDZ FP-2)
CCC(CC)c1nnc(NC(=O)c2cc(C(=O)OC)cc([N+](=O)[O-])c2)s1	none
COc1cccc(N2CCN(C(=O)CCSCc3ccccc3F)CC2)c1	ALR inh 97.0
COC(=O)c1ccccc1NC(=O)Oc1ccc(C(C)C)cc1	ALR inh 92
O=C1CNC(=S)N1c1nc2ccccc2s1	ALR inh 94.9 (no result: CAL PDZ FP-2)
COc1ccc(/C=N/NC(=O)c2ccco2)cc1Cn1nc(C)cc1C	ALR inh 77.2
Cc1ccc(-c2nc3ncccc3o2)cc1NC(=O)c1cc2ccccc2o1	none
FC(F)(F)C1=CC(c2ccccc2)=NCCN1	none (no result: ALR inh)
CC(Sc1ccc(Cl)cc1)C(=O)Nc1ccc(S(=O)(=O)N2CCOCC2)cc1 (stereo not drawn)	none
Cc1nn(CCc2n[nH]c(=S)n2C2CCCCC2)c(C)c1Br	none (no result: CAL PDZ FP-2)
CCN1CCN(CCCNC(=O)c2ccc3c(c2)N(Cc2ccc(C)cc2)CCS3)CC1	ALR inh 99
O=C(CCCN1C(=O)c2ccccc2C1=O)NCCc1ccc(OC(F)F)cc1	none
CC1=C(c2ccccc2)C(=S)NC(C)(C)C1	none (no result: CAL PDZ FP-2)
O=C(NCc1ccccn1)c1ccco1	none
CCOc1ccccc1N1CC(C(=O)N2CCOCC2)CC1=O (stereo not drawn)	none (no result: CAL PDZ FP-2)
COc1ccc(/C=C(\C#N)C(=O)c2c(C)[nH]c3ccccc23)cc1OC	none
CCC(C)NC(=O)CS(=O)(=O)Cc1nc(-c2cccc(OC)c2)oc1C (stereo not drawn)	ALR inh 99 (no result: CAL PDZ FP-2)
CC(=O)c1sc(NC(=O)Cc2c(F)cccc2Cl)nc1C	none (no result: CAL PDZ FP-2)
O=S(=O)(c1ccc(Cl)s1)N1CCC(Cc2ccccc2)CC1	ALR inh 97.3
Cc1cccc(C)c1NC(=O)NCCCN1CCN(c2ccccc2)CC1	ALR inh 82, CAL PDZ FP-2 51
COc1ccccc1N1CCN(S(=O)(=O)CCNC(=O)c2ccc(Br)o2)CC1	none
O=C(O)c1cccc(Nc2nc(Nc3ccccc3)nc(N3CCCC3)n2)c1	ALR inh 95 (no result: CAL PDZ FP-1)
O=C1c2ccccc2C(=O)N1c1ccc(Cc2ccncc2)cc1	none (no result: CAL PDZ FP-2)
Cc1nc(N2CCC(C)CC2)c2c(C)c(C(=O)Nc3ccc(C)c(F)c3)sc2n1	none (no result: Rtt109 HAT inh)

High-throughput results as filed in PubChem.
